Screens: PubChem, Broad Institute
CFTR F508del cor = F508del CFTR correction, initial screen, CFBE line, single point; AID 720511, 2013; CFBE cells, YFP halide quenching; stimulated with forskolin plus potentiator P3; % fluorescence drop versus neutral controls; 350,000 compounds, 0.36% hits; activity (quench increase), % at 7.58 µM;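 active = mean added fluorescence quench of at least 8% versus neutral control, with both replicates also reaching 8%; inconclusive = only one of the mean or replicate conditions met; inactive = mean below 8% and not both replicates reaching 8%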;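 note: cells transiently co-express mutant CFTR-F508del with the halide-sensitive YFP; corrector assay measuring rescue of mutant channel to the surface after 24 h compound exposure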
Xi reactivation = activators of inactive X chromosome reactivation, primary screen, imaging, XiGFP fibroblasts, GFP high-content imaging, set 2. XiGFP mouse fibroblasts, % GFP-positive cells imaging, 3 d; cells co-treated with 5-aza-dC sensitizer; scaled so ellipticine positive control = 100%. activation, % at 7.58 µM. 360,000 compounds, 0.055% hits;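 active = mean normalized replicate activation at least 10% and every replicate at or above 10%; inconclusive = only one of the two criteria met; inactive = mean below 10% and not all replicates reach 10%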;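 note: 0% = median of on-plate neutral control wells and 100% = ellipticine 6 µM median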
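Material: XiGFP fibroblasts, SV40-immortalized; Buffer or medium: DMEM containing 5-aza-dC; Compound dosing: single point; Times: 3 days compound exposure.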
PGC1a acetyl inh = inhibitors of PGC1a acetylation signal, primary screen, cell-based, U2OS, AlphaScreen, inhibitor mode; 350,000 compounds, 0.17% hits; AID 651687, 2012; inhibition, % at 15.6 µM; AlphaScreen anti-acetyl-lysine; with virally co-expressed GCN5 acetyltransferase;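 active = every replicate shows inhibition of at least 40%; inconclusive = mean inhibition at least 40% but some replicate below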;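 note: 0% = neutral control wells and 100% = positive control wells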
DENV2 CPE = inhibitors of DENV2 cytopathic effect, primary screen, cell-based, plate reader, single concentration; DENV2-infected cells, cytopathic effect rescue; CPE inhibition, % at 9.99 µM; AID 651640, 2012; 350,000 compounds, 1.7% hits; in the data active = CPE inhibition above about 20%, passing the limit was not always enough; inconclusive = no clear call, values can overlap the other calls; tested in BHK-21 cells;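 note: 0% = median of neutral control wells and 100% = median of positive control wells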
FN deposit inh = inhibitors of fibronectin matrix deposition, primary screen, AH1F cells, Alexa488-fibronectin fluorescence, plate reader; AH1F fibroblasts, overnight; inhibition, % at 12.6 µM; 350,000 compounds, 0.086% hits; AID 743247, 2014;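 active = mean inhibition across replicates of 30% or more, regardless of how many single replicates reach that level; inconclusive = mean under 30% yet at least half of replicates reach 30%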;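 note: positive control wells lacked labelled fibronectin entirely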
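Material: AH1F fibroblast monolayer depositing Alexa488-labelled fibronectin into matrix / Amount: 10000 AH1F cells per well / Signal: fluorescence 485/525 nm / Medium: DMEM, 2% serum / Compound: single dose, pinned / Incubation: 1 h cell adhesion before compound, then overnight fibronectin incubation / Reagent: Alexa488-FN, 24 nM final / Read-out: inhibition of fibronectin deposition signal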
Cneo AK release = Cryptococcus neoformans cell lysis inducers, primary screen, AK release luminescence, single concentration; 360,000 compounds, 0.2% hits; AID 651654, 2012; C. neoformans lysis, adenylate kinase release luminescence, 4 h; normalised: neutral wells 0, clomiphene wells 100; lysis activity, % at 15 µM;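 active = mean lysis activity across replicates of at least 80%, whatever share of replicates individually reach that level; inactive = mean lysis activity below 80%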
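Assay system: C. neoformans cells. Amount: yeast cell density of 5 × 10^6 cells/mL. Technique: AK luminescence. Buffer or medium: YPD. Times: static 4 h at 37 °C with compound, 1 h detection. Dosing: single-point compound dose. Read-out: lysis from increased AK signal.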
* = called active by the depositor; ! = not confirmed by another sample. Compounds with a hit are over-represented: about 1.9% of the library has one in this group of screens.

What do the screens show for `C[C@H]1CN([C@@H](C)CO)C(=O)c2cc(-c3cncnc3)cnc2O[C@H]1CN(C)C(=O)Cc1ccccn1`?
CFTR F508del cor: 0; Xi reactivation: -1; PGC1a acetyl inh: 5; DENV2 CPE: 0; FN deposit inh: -4; Cneo AK release: 15

What do the screens show for `O=C(CC1CC1)Nc1ccc2c(c1)[C@@H]1C[C@H](CC(=O)NC3CCCC3)O[C@@H](CO)[C@@H]1O2`?
CFTR F508del cor: 1; Xi reactivation: 0; PGC1a acetyl inh: 7; DENV2 CPE: 29*!; FN deposit inh: -7; Cneo AK release: 0

Results for Cc1cccc(CNc2ncnc3ccc(-c4ccoc4)cc23)c1 ?
CFTR F508del cor: 0; Xi reactivation: 0; PGC1a acetyl inh: 30; DENV2 CPE: -3; FN deposit inh: 4; Cneo AK release: 1

What do the screens show for `CC(NC(=O)c1ccccc1)C(=O)OCn1nnc2ccccc2c1=O` (stereo not drawn)?
CFTR F508del cor: -6; Xi reactivation: 0; DENV2 CPE: 33*; FN deposit inh: 6; Cneo AK release: -1

Results for C[C@@H]1CCCCO[C@H](CN(C)C(=O)c2ccncc2)[C@@H](C)CN([C@H](C)CO)C(=O)c2cc(NC(=O)CCC(F)(F)F)ccc2O1 ?
CFTR F508del cor: -1; Xi reactivation: 0; PGC1a acetyl inh: 4; DENV2 CPE: 8; FN deposit inh: 1; Cneo AK release: -1

Results for O=c1[nH]nc(-c2ccc(NCCCO)c([N+](=O)[O-])c2)c2ccccc12 ?
CFTR F508del cor: 5; Xi reactivation: 0; PGC1a acetyl inh: 59*; DENV2 CPE: 1; FN deposit inh: 1; Cneo AK release: -5

Results for O=C(N/N=C/c1cccn1-c1ccc([N+](=O)[O-])cc1)c1cccnc1 ?
CFTR F508del cor: 0; Xi reactivation: 0; PGC1a acetyl inh: 6; DENV2 CPE: 116*; FN deposit inh: -4; Cneo AK release: 3

What do the screens show for `CN(C)C(=O)C[C@H]1CC[C@H]2[C@@H](COC[C@H](O)CN2CC2CCCC2)O1`?
CFTR F508del cor: -1; Xi reactivation: 0; PGC1a acetyl inh: -1; DENV2 CPE: 48*; FN deposit inh: -1; Cneo AK release: -4

How did O=C(C[C@@H]1CC[C@H](NC(=O)c2ccc3c(c2)OCO3)[C@@H](CO)O1)NCc1ccc(F)cc1 do in these assays?
CFTR F508del cor: 2; Xi reactivation: 0; PGC1a acetyl inh: -11; DENV2 CPE: 32*!; FN deposit inh: 2; Cneo AK release: -9

How did NCC[C@H]1CC[C@@H](NC(=O)C2CC2)[C@H](CO)O1 do in these assays?
CFTR F508del cor: -3; Xi reactivation: 0; PGC1a acetyl inh: -1; DENV2 CPE: -3; FN deposit inh: 6

How did O=C(C[C@@H]1CC[C@@H]2[C@H](COC[C@@H](O)CN2S(=O)(=O)c2ccc(F)cc2)O1)NCc1ccc(Cl)c(Cl)c1 do in these assays?
CFTR F508del cor: -1; Xi reactivation: 0; PGC1a acetyl inh: -3; DENV2 CPE: 29*; FN deposit inh: -6; Cneo AK release: -1

What do the screens show for `C=CC(COCc1ccccc1)N(Cc1ccc(OC)cc1)S(=O)(=O)c1ccccc1Br` (stereo not drawn)?
CFTR F508del cor: -2; Xi reactivation: 0; PGC1a acetyl inh: -40; DENV2 CPE: 5; FN deposit inh: -2; Cneo AK release: 1

How did Cc1ccc(C(=O)Cn2nnc3ccccc32)cc1[N+](=O)[O-] do in these assays?
CFTR F508del cor: 1; Xi reactivation: 0; PGC1a acetyl inh: 4; DENV2 CPE: 17; FN deposit inh: 5; Cneo AK release: 3

Results for N#Cc1c(-c2ccccc2)c(-c2ccccc2)nn(CC(=O)NNC(=O)Nc2ccc(Cl)c(Cl)c2)c1=O ?
PGC1a acetyl inh: 9; Cneo AK release: 1

Results for O=C(C[C@H]1CC[C@@H]2[C@H](COC[C@@H](O)CN2C(=O)Nc2ccc(F)cc2)O1)NCc1ccncn1 ?
CFTR F508del cor: 1; Xi reactivation: 0; PGC1a acetyl inh: 5; DENV2 CPE: 2; FN deposit inh: -4; Cneo AK release: -3

Results for C[C@@H]1CN([C@@H](C)CO)C(=O)c2cc(NC(=O)Nc3ccc(C(F)(F)F)cc3)ccc2O[C@@H](C)CCCCO[C@H]1CN(C)Cc1ccc(Cl)c(Cl)c1 ?
CFTR F508del cor: 0; Xi reactivation: 0; PGC1a acetyl inh: -4; DENV2 CPE: 24*; Cneo AK release: 1

What do the screens show for `O=C(c1ccc(F)cc1)N1CC(=O)N2[C@@H](CO)[C@H](c3ccc(-c4ccccc4F)cc3)[C@@H]2C1`?
CFTR F508del cor: 2; Xi reactivation: 0; PGC1a acetyl inh: -5; DENV2 CPE: 13

Results for CN(C)C(=O)c1cccc(-c2ccccc2[C@@H]2[C@H](C#N)N(C(=O)C3CCCCC3)[C@H]2CO)c1 ?
CFTR F508del cor: -1; Xi reactivation: 0; PGC1a acetyl inh: 6; DENV2 CPE: 73*; FN deposit inh: 0

What do the screens show for `O=S(=O)(c1ccc(F)cc1)N1CC[C@@H]2[C@H]1c1cc(C#CC3CCCCC3)ccc1N[C@@H]2CO`?
CFTR F508del cor: 0; Xi reactivation: 0; PGC1a acetyl inh: -13; DENV2 CPE: 12; FN deposit inh: -9

What do the screens show for `CN(C)CC(=O)Nc1ccc2c(c1)[C@@H]1C[C@H](CC(=O)NCc3ccc4c(c3)OCO4)O[C@H](CO)[C@@H]1O2`?
CFTR F508del cor: 2; Xi reactivation: 0; PGC1a acetyl inh: -4; DENV2 CPE: 15; FN deposit inh: -7; Cneo AK release: -2

How did C[C@H](O)C#Cc1ccc2c(c1)O[C@@H](CN(C)C(=O)CC1CC1)[C@H](C)CN([C@@H](C)CO)S2(=O)=O do in these assays?
CFTR F508del cor: 2; Xi reactivation: -1; PGC1a acetyl inh: -1; DENV2 CPE: 1; FN deposit inh: -25; Cneo AK release: 4

How did CCOC(=O)C1CCCN(c2c(N3CCN(C)CC3)c(=O)c2=O)C1 (stereo not drawn) do in these assays?
CFTR F508del cor: 3; Xi reactivation: 0; PGC1a acetyl inh: -5; DENV2 CPE: -4; FN deposit inh: 2; Cneo AK release: 0

What do the screens show for `C[C@H]1CN([C@@H](C)CO)C(=O)c2cccc(NC(=O)Nc3cccc4ccccc34)c2O[C@H]1CN(C)C(=O)Nc1ccc(C(F)(F)F)cc1`?
CFTR F508del cor: 4; Xi reactivation: 0; PGC1a acetyl inh: -11; DENV2 CPE: 32*

How did O=C(CS(=O)(=O)c1ccccc1)N1CCN(c2ccccc2)CC1 do in these assays?
CFTR F508del cor: 0; Xi reactivation: 0; PGC1a acetyl inh: 4; DENV2 CPE: 103*; FN deposit inh: -9; Cneo AK release: -1
